Measurements published in ChEMBL document CHEMBL1133586, “The cyclohexene ring system as a furanose mimic: synthesis and antiviral activity of both enantiomers of cyclohexenylguanine” (2000).
≈ marks a conversion by molar mass, not a printed value. Where “and” joins values, the source holds several entries; their conditions need not be identical. Equal entries are not always repeated.

How the values were obtained:
Cytomegalovirus [1] = assay: Minimum inhibitory concentration was determined against CMV (AD 169) in HEL cells; assay type: functional; conditions: Human betaherpesvirus 5
How it was run: (§1)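 HEL cell cultures were infected with 20 PFU of virus and incubated with varying compound concentrations. The value is the concentration reducing virus plaque formation by 50%, as the mean of two independent determinations.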

Human alphaherpesvirus 1 [2] = assay: Minimum inhibitory concentration was determined against HSV-1 (F) in E6SM cell culture; assay type: functional, herpes simplex virus
How it was run: (§2)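 Confluent E6SM cultures in microtiter trays were infected with 100 CCID50 of virus. After 1 h adsorption, residual virus was removed and cultures were incubated with varying compound concentrations. Cytopathicity was read once virus controls reached completion. The value is the concentration reducing virus-induced cytopathogenicity by 50%, as the mean of two independent determinations.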

[3] = Selectivity index was determined in HSV-1 (KOS) in E6SM cell culture; assay type: functional
Cytomegalovirus [4] = assay: Minimum inhibitory concentration was determined in CMV (AD169) in HEL cell; assay type: functional; conditions: Human betaherpesvirus 5; how it was run: as §1
[5] = Minimum inhibitory concentration was determined against HSV-2 (G) in E6SM cell culture; assay type: functional, herpes simplex virus; how it was run: as §2
[6] = Selectivity index was determined against HSV-2 (Lyons) in E6SM cell culture; assay type: functional
[7] = Selectivity index was determined against VZV (OKA) in HEL cells; assay type: functional
Human alphaherpesvirus 3 [8] = assay: (§3) Minimum inhibitory concentration was determined against VZV (TK-YS/R) in HEL cells; assay type: functional; how it was run: as §1
[9] = Selectivity index was determined against CMV (AD 169) in HEL cells; assay type: functional
Cytomegalovirus [10] = assay: Minimum inhibitory concentration was determined against CMV (Davis) in HEL cell; assay type: functional; conditions: Human betaherpesvirus 5; how it was run: as §1
HeLa = assay: Cytotoxicity concentration required to microscopically detectable alteration of cell morphology in HeLa; assay type: functional, Homo sapiens
How it was run: (§4)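 Cytotoxicity was scored as the minimum concentration giving a microscopically detectable change in normal cell morphology of E6SM, HeLa or Vero cell cultures.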

Human alphaherpesvirus 3 [11] = assay: (§5) Minimum inhibitory concentration was determined against VZV (TK-07/1) in HEL cells; assay type: functional; how it was run: as §1
[12] = Selectivity index was determined against CMV (Davis) in HEL cells; assay type: functional
Human alphaherpesvirus 3 [13] = assay: as §3; assay type: functional; how it was run: as §1; remark: listed apart in the source
[14] = Minimum inhibitory concentration was determined against HSV-1 (KOS) in E6SM cell culture; assay type: functional, herpes simplex virus; how it was run: as §2
[15] = Selectivity index was determined against HSV-1 (TK-/TK+VMW1837) in E6SM cell culture; assay type: functional
HEL [16] = assay: Cytotoxicity concentration required to inhibit the cell growth by 50% in HEL; assay type: functional, Homo sapiens
How it was run: (§6)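 In HEL cells, cytotoxicity was measured as inhibition of normal cell growth, and the value is the concentration reducing cell growth by 50%.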

[17] = Minimum inhibitory concentration was determined against HSV-1 (TK-/TK+VMW1837) in E6SM cell culture; assay type: functional, herpes simplex virus; how it was run: as §2
Human alphaherpesvirus 3 [18] = assay: (§7) Minimum inhibitory concentration was determined against VZV (OKA) in HEL cells; assay type: functional; how it was run: as §1
[19] = Selectivity index was determined againstHSV-2 (196) in E6SM cell culture; assay type: functional
Human alphaherpesvirus 1 [20] = assay: (§8) Minimum inhibitory concentration was determined against HSV-1 (McIntyre) in E6SM cell culture; assay type: functional, herpes simplex virus; how it was run: as §2
[21] = Selectivity index was determined against VZV (YS) in HEL cells; assay type: functional
HEL [22] = assay: Cytotoxicity concentration required to reduce cell growth by 50% in HEL; assay type: functional, Homo sapiens; how it was run: as §6
Cytomegalovirus [23] = assay: Minimum inhibitory concentration was determined in CMV (Davis) in HEL cell; assay type: functional; conditions: Human betaherpesvirus 5; how it was run: as §1
[24] = Minimum inhibitory concentration was determined against HSV-2 (196) in E6SM cell culture; assay type: functional, herpes simplex virus; how it was run: as §2
[25] = Selectivity index was determined against VZV (TK-YS/R) in HEL cells; assay type: functional
[26] = Minimum inhibitory concentration was determined against HSV-2 (Lyons) in E6SM cell culture; assay type: functional, herpes simplex virus; how it was run: as §2
[27] = Selectivity index was determined against HSV-1 (F) in E6SM cell culture; assay type: functional
Human alphaherpesvirus 3 [28] = assay: (§9) Minimum inhibitory concentration was determined against VZV (YS) in HEL cells; assay type: functional; how it was run: as §1
E6SM = assay: Cytotoxicity concentration required to microscopically detectable alteration of cell morphology in E6SM; assay type: functional, Homo sapiens; how it was run: as §4
HEL [29] = assay: Cytotoxicity concentration required to microscopically detectable alteration of cell morphology HEL; assay type: functional, Homo sapiens
Cytomegalovirus [30] = assay: Minimum inhibitory concentration was determined against CMV(AD169) in E6SM cell culture; assay type: functional; conditions: Human betaherpesvirus 5; how it was run: as §2
Cytomegalovirus [31] = assay: Minimum inhibitory concentration was determined against CMV(Davis) in E6SM cell culture; assay type: functional; conditions: Human betaherpesvirus 5; how it was run: as §2
Vero = assay: Cytotoxicity concentration required to microscopically detectable alteration of cell morphology in Vero; assay type: functional, Chlorocebus sabaeus; how it was run: as §4
[32] = Minimum inhibitory concentration was determined against HSV-1 (TK-KOS ACV) in E6SM cell culture; assay type: functional, herpes simplex virus; conditions: Human alphaherpesvirus 1; how it was run: as §2
[33] = as §8; assay type: functional, herpes simplex virus; conditions: Human alphaherpesvirus 1; how it was run: as §2
Human alphaherpesvirus 1 [34] = assay: Minimum inhibitory concentration was determined against HSV-1 (G) in E6SM cell culture; assay type: functional, herpes simplex virus; how it was run: as §2
Human alphaherpesvirus 1 [35] = assay: Minimum inhibitory concentration was determined against HSV-1 (TK-/TK+VMW1837) in E6SM cell culture
[36] = Minimum inhibitory concentration was determined against HSV-2 (G) in E6SM cell culture; conditions: Human alphaherpesvirus 2
[37] = as §9; conditions: Human alphaherpesvirus 1
Human alphaherpesvirus 3 [38] = assay: as §3
Human alphaherpesvirus 2 = assay: Minimum inhibitory concentration was determined against HSV-2 (G) in E6SM cell culture
Human alphaherpesvirus 3 [39] = assay: as §5
Human alphaherpesvirus 3 [40] = assay: as §7
[41] = Human alphaherpesvirus 1, read-out: MIC
[42] = Human alphaherpesvirus 3, read-out: MIC

Nc1nc(O)c2ncn(C3C=CC(CO)C(O)C3)c2n1 (stereo not drawn)
MIC (Cytomegalovirus [1]): 1.5 µg/mL (≈ 5.41 µM)
MIC (Human alphaherpesvirus 1 [2]): 0.002 µg/mL (≈ 0.00721 µM)
MIC (Human alphaherpesvirus 1 [2]; [41]): 0.003 µg/mL (≈ 0.0108 µM)
Selectivity index [3]: > 5000
MIC (Cytomegalovirus [4]): 0.6 µg/mL (≈ 2.16 µM)
MIC [5]: 0.05 µg/mL (≈ 0.18 µM)
MIC [5, 41]: 0.07 µg/mL (≈ 0.252 µM)
Selectivity index [6]: >2.2 and >5
Selectivity index [7]: >10 and >30
MIC (Human alphaherpesvirus 3 [8]): 2.8 µg/mL (≈ 10.1 µM)
Selectivity index [9]: >13 and >30
MIC (Cytomegalovirus [10]): 1.7 µg/mL (≈ 6.13 µM)
Cytotoxicity (HeLa): 400 µg/mL
MIC (Human alphaherpesvirus 3 [11]): 5.8 µg/mL and 2.1 µg/mL
Selectivity index [12]: >12 and >25
MIC (Human alphaherpesvirus 3 [13]): 6.8 µg/mL (≈ 24.5 µM)
MIC [14]: 0.002 µg/mL (≈ 0.00721 µM)
MIC [14, 41]: 0.003 µg/mL (≈ 0.0108 µM)
Selectivity index [15]: >1.6 and >4
Cytotoxicity (HEL [16]): > 20 µg/mL
MIC [17]: 0.01 µg/mL (≈ 0.0361 µM)
MIC [17, 41]: 0.01 µg/mL (≈ 0.0361 µM)
MIC (Human alphaherpesvirus 3 [18]): 1.9 µg/mL and 0.64 µg/mL
Selectivity index [19]: > 160
MIC (Human alphaherpesvirus 1 [20]): 0.004 µg/mL (≈ 0.0144 µM)
MIC (Human alphaherpesvirus 1 [20]; [41]): 0.004 µg/mL (≈ 0.0144 µM)
Selectivity index [21]: >16 and >40
Cytotoxicity (HEL [22]): > 20 µg/mL
MIC (Cytomegalovirus [23]): 0.8 µg/mL (≈ 2.89 µM)
MIC [24]: 0.07 µg/mL (≈ 0.252 µM)
MIC [24, 41]: 0.1 µg/mL (≈ 0.361 µM)
Selectivity index [25]: >3 and >7
MIC [26]: 0.07 µg/mL (≈ 0.252 µM)
Selectivity index [27]: >5 and >2
MIC (Human alphaherpesvirus 3 [28]): 1.2 µg/mL and 0.49 µg/mL

Nc1ccn(C[C@@H](CO)OCP(=O)(O)O)c(=O)n1.O.O [CIDOFOVIR]
Cytotoxicity (E6SM): > 50 µg/mL
Cytotoxicity (HEL [29]): > 50 µg/mL
MIC (Cytomegalovirus [30]): 0.08 µg/mL
MIC (Cytomegalovirus [31]): 0.2 µg/mL

Nc1nc2c(ncn2COC(CO)CO)c(=O)[nH]1 [GANCICLOVIR]
MIC (Human alphaherpesvirus 1 [2]; [41]): 0.001 µg/mL (≈ 0.00392 µM)
Cytotoxicity (E6SM): > 50 µg/mL
Cytotoxicity (Vero): > 100 µg/mL
MIC [32]: 0.48 µg/mL (≈ 1.88 µM)
MIC [14, 41]: 0.001 µg/mL (≈ 0.00392 µM)
Cytotoxicity (HEL [29]): > 50 µg/mL
MIC [33]: 0.001 µg/mL (≈ 0.00392 µM)
MIC (Human alphaherpesvirus 1 [34]): 0.002 µg/mL (≈ 0.00784 µM)
MIC (Cytomegalovirus [30]): 0.6 µg/mL (≈ 2.35 µM)
MIC ([24]; Human alphaherpesvirus 2): 0.001 µg/mL (≈ 0.00392 µM)
MIC (Human alphaherpesvirus 1 [35]): 0.01 µg/mL (≈ 0.0392 µM)
MIC (Cytomegalovirus [31]): 0.8 µg/mL (≈ 3.13 µM)
MIC [26]: 0.001 µg/mL (≈ 0.00392 µM)

O=c1[nH]c(=O)n([C@H]2C[C@H](O)[C@@H](CO)O2)cc1/C=C/Br [BRIVUDINE]
MIC (Human alphaherpesvirus 1 [2]; [41]): 0.001 µg/mL (≈ 0.003 µM)
Cytotoxicity (E6SM): > 400 µg/mL
Cytotoxicity (Vero): > 400 µg/mL
MIC (Human alphaherpesvirus 3 [8]): > 50 µg/mL
MIC [32]: > 80 µg/mL
Cytotoxicity (HeLa): > 400 µg/mL
MIC (Human alphaherpesvirus 3 [11]; [42]): > 20 µg/mL
MIC [14, 41]: 0.001 µg/mL (≈ 0.003 µM)
MIC [17, 41]: > 80 µg/mL
MIC (Human alphaherpesvirus 3 [18]; [42]): 0.003 µg/mL (≈ 0.00901 µM)
Cytotoxicity (HEL [29]): > 200 µg/mL
MIC [36]: > 80 µg/mL
MIC (Human alphaherpesvirus 1 [20]; [41]): 0.001 µg/mL (≈ 0.003 µM)
Cytotoxicity (HEL [22]): > 50 µg/mL
MIC [24, 41]: > 80 µg/mL
MIC [26]: > 80 µg/mL
MIC (Human alphaherpesvirus 3 [28]; [42]): 0.03 µg/mL (≈ 0.0901 µM)

Nc1nc2c(ncn2COCCO)c(=O)[nH]1 [ACYCLOVIR]
MIC (Human alphaherpesvirus 1 [2]; [41]): 0.003 µg/mL (≈ 0.0133 µM)
Cytotoxicity (E6SM): > 50 µg/mL
MIC [37]: 1.1 µg/mL (≈ 4.88 µM)
MIC (Human alphaherpesvirus 3 [38]): 28 µg/mL (≈ 124 µM)
Cytotoxicity (Vero): > 400 µg/mL
MIC [32]: 9.6 µg/mL (≈ 42.6 µM)
MIC [14, 41]: 0.01 µg/mL (≈ 0.0444 µM)
MIC (Human alphaherpesvirus 2): 0.02 µg/mL (≈ 0.0888 µM)
MIC ([17]; Human alphaherpesvirus 1): 0.07 µg/mL (≈ 0.311 µM)
MIC (Human alphaherpesvirus 3 [39]): 13 µg/mL (≈ 57.7 µM)
MIC [33]: 0.005 µg/mL (≈ 0.0222 µM)
MIC ([24]; Human alphaherpesvirus 2): 0.02 µg/mL (≈ 0.0888 µM)
MIC [26]: 0.02 µg/mL (≈ 0.0888 µM)
MIC (Human alphaherpesvirus 3 [40]): 0.8 µg/mL (≈ 3.55 µM)
